# Compound activity: PubChem BioAssay, several laboratories
# CSN deneddyl inh: CSN deneddylation inhibition. 360,000 compounds, 0.38% hits. Q92905. inhibition, % at 12.5 µM. Purified CSN, SCF-Nedd8-OG deneddylation, fluorescence polarization;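 active means pattern-corrected inhibition above about 35%, with an unprinted fluorescence ratio check between 0.5 and 1.5, limit read from the data, passing the limit was not always enough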;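 further: 0% = enzyme with substrate and 100% = substrate without enzyme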
#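 Test system: Human Csn5 produced in HEK293T cells | Compound: 12.5 µM single point | Times: 90 min, room temperature | Signal: Fluorescence polarization readout | Read-out basis: % inhibition of substrate cleavage by Csn5 | Controls: no-enzyme wells high, enzyme-with-substrate wells low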
# LEDGF integ inh: blocks HIV-1 LEDGF/p75-dependent DNA integration. AID 743269. 370,000 compounds, 0.64% hits. TR-FRET IN-LEDGF/p75 DNA integration, Eu/Cy5. inhibition, % at 3.7 µM;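 active means inhibition above the screen-wide mean plus 3 SD, cut at about 13% in these data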;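 further: signal is the Cy5 over europium emission ratio at 671 and 618 nm; 0% = plate median of compound wells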
# rCAG RNA binder: molecules binding r(CAG) RNA repeats | r(CAG) RNA repeat, TO-PRO-1 dye displacement fluorescence | inhibition, % at 3 µM | 370,000 compounds, 1.3% hits | AID 651821;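 active means inhibition above the plate cutoff, the mean of all test compounds on that plate plus 3 SD, cut at about 35% in these data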;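 further: 0% = DMSO alone and 100% = 100 µM mitoxantrone as full dye displacement; higher means more dye released from RNA so lower well fluorescence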
# ATG4B inhibitor: ATG4B (human) cysteine protease inhibition | Q9Y4P1 | ATG4B cleavage of LC3-PLA2, NBD-HPC fluorescence, 1 h | inhibition, % at 8.33 µM | 340,000 compounds, 0.51% hits; in the data active means inhibition above about 40%
# UHRF1 MBD2 ctr: blocks human UHRF1 binding to methylated DNA; Q96T88; UHRF1 binding to methylated oligo, TR-FRET; inhibition, % at 4.4 µM; 370,000 compounds, 0.75% hits; in the data active means inhibition above about 21%;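 further: UHRF1 SRA domain binding a hemimethylated CpG hairpin DNA probe; 0% = median of test compound wells and 100% = reference inhibitor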
# MBD2 DNA inh: inhibitors of human MBD2 binding to methylated oligonucleotide; 370,000 compounds, 0.31% hits; inhibition, % at 4.4 µM; TR-FRET; Q9UBB5; in the data active means inhibition above about 13%
# IN multimer act: activates HIV-1 integrase multimerization in LEDGF counter-screen; TR-FRET HIV-1 integrase multimerization, biochemical; shares compounds with LEDGF integ inh; 2,000 compounds, 17% hits; activation, % at 7.7 µM; in the data active means activation above about 8.9%
# TR-FRET interf: counter-screen for LEDGF/p75 integration inhibitors: TR-FRET optical interference | TR-FRET optical interference counterscreen, HIV-1 IN multimerization | 2,000 tested, under 10 active | AID 1053135 | shares compounds with LEDGF integ inh | inhibition, % at 7.7 µM;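 active means inhibition above the mean over all tested compounds plus 3 SD, which no compound reached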;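 further: 0% = integrase with antibodies and DMSO and 100% = antibodies without integrase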
# LEDGF integ conf: LEDGF/p75-dependent HIV-1 integration inhibition, confirmation; shares compounds with LEDGF integ inh; TR-FRET LEDGF/p75-dependent HIV-1 integration, biochemical; inhibition, % at 3.7 µM; 2,000 compounds, 36% hits; AID 1053136; in the data active means inhibition above about 14%
# * hit, by the source's call; x = no result shown. Compounds with a hit are over-represented: about 3.1% of the library has one in this group of screens.
SMILES,CSN deneddyl inh,LEDGF integ inh,rCAG RNA binder,ATG4B inhibitor,UHRF1 MBD2 ctr,MBD2 DNA inh,IN multimer act,TR-FRET interf,LEDGF integ conf
C=C(C)CC1(CC)C(=O)NC(=S)NC1=O,6.0,20.3*,-2.4,-1.8,3.5,-0.9,0.6,-3.1,-4.8
CCCCN1C(=O)/C(=C\c2ccco2)C(=O)N(CCc2ccccc2)C1=O,21.1,-0.1,27.3,-3.4,-3.8,-0.9,x,x,x
C=C1C(=O)OC2CCN3CC=C(COC(=O)C(C)(O)C4(CO4)C1C)C23 (stereo not drawn),-0.7,37.1*,9.6,x,41.2*,9.2,-0.2,0.9,-3.1
CC(c1ccccc1)n1cc(C(=O)NC2CCCC2)nn1 (stereo not drawn),x,-0.5,1.3,x,-2.9,-6.6,x,x,x
COc1ccc(Cc2cn(C)c(N)n2)cc1,x,1.2,4.1,x,-2.4,1.7,x,x,x
CC1CCCN(C(=O)CCl)C1 (stereo not drawn),5.4,70.7*,0.6,-10.3,-1.1,-0.1,0.2,-1.1,-4.0
